In ChEMBL document CHEMBL4689842, “EUbOPEN Chemogenomics Library wave 1” (2021):
Several values for one entry are separate records, joined by “and”; a condition that tells them apart may be missing. Equal values may be shown once.

Experiments:
Format in all cases: toxicity, cell-based
HEK-293T [1] = experiment: Incucyte cell viability with HEK293T; conditions: human, 10 µM, compound concentration 10 uM; also: filed as whole numbers so only -1 and 0 and 1 occur
HEK-293T [2] = experiment: Multiplex assay against HEK293T; conditions: human, 10 µM, compound concentration 10 uM;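 as to Population Tubulin-Different-Phenotype (%): share of the cells with healthy nuclei that show this phenotype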
How it was run: (§1)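 Tubulin, mitochondrial-mass and membrane-permeability phenotypes are per cents of healthy-nucleus cells. Cells were gated by CellPathfinder machine learning into Hoechst high-intensity objects or normal cells, normal cells into healthy, pyknosed or fragmented nuclei, and pyknosed cells into mitotic or apoptotic. Before that, live cells stained at seeding with Hoechst33342, BioTracker Green Microtubule Cytoskeleton Dye, MitoTracker Red and Annexin V Alexa Fluor 680 were imaged on a CQ1 microscope at 37°C and 5% CO2 after compound addition.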

Fibroblast [3] = experiment: Incucyte cell viability with human fibroblast; conditions: 10 µM, compound concentration 10 uM; also: filed as whole numbers so only -1 and 0 and 1 occur
Fibroblast [4] = experiment: Multiplex assay against human fibroblast; conditions: 10 µM, compound concentration 10 uM; how it was run: as §1
U2OS [5] = experiment: Multiplex assay against U2OS; conditions: human, 10 µM, compound concentration 10 uM; how it was run: as §1
U2OS [6] = experiment: Incucyte cell viability with U2OS; conditions: human, 10 µM, compound concentration 10 uM; also: filed as whole numbers so only -1 and 0 and 1 occur
[7] = 0 h, replicate number 2, timepoint 0 hours
[8] = 6 h, replicate number 1, timepoint 6 hours
[9] = 12 h, replicate number 1, timepoint 12 hours
[10] = 18 h, replicate number 1, timepoint 18 hours
[11] = 24 h, replicate number 1, timepoint 24 hours
[12] = 18 h, replicate number 2, timepoint 18 hours
[13] = 24 h, replicate number 2, timepoint 24 hours
[14] = 0 h, replicate number 1, timepoint 0 hours

## CN1CCN(C(=O)C(C)(C)c2ccc(C(=O)Nc3cn4cc(-c5ccncc5)ccc4n3)cc2)CC1 [T3-CLK]
HEK-293T [1]; [7]
  Growth Rate: 1
HEK-293T [1]; [8]
  Growth Rate: 0
HEK-293T [1]; [9]
  Growth Rate: 0
HEK-293T [1]; [10]
  Growth Rate: 0
HEK-293T [1]; [11]
  Growth Rate: 0
HEK-293T [2]; 12 h, replicate 1
  Population Hoechst High Intensity Objects (%): 16% and 14% and 10%
  Population Membrane Permeable-Phenotype (%): 6% and 17%
  Population Normal (%): 83% and 85% and 89%
  Population Pyknosed Nuclei (%): 24% and 27%
HEK-293T [2]; 12 h, replicate 2
  Population Fragmented Nuclei (%): 4% and 3% and 6%
  Population Hoechst High Intensity Objects (%): 7% and 4%
  Population Membrane Permeable-Phenotype (%): 10% and 5%
  Population Mitotic Cells (%): 49% and 79% and 91%
  Population Normal (%): 92% and 95%
  Population Tubulin-Different-Phenotype (%): 89% and 85% and 39%
HEK-293T [2]; 24 h, replicate 1
  Population Fragmented Nuclei (%): 15% and 17% and 6%
  Population Hoechst High Intensity Objects (%): 18% and 17% and 6%
  Population Membrane Permeable-Phenotype (%): 9% and 11% and 13%
  Population Normal (%): 81% and 82% and 93%
  Population Tubulin-Different-Phenotype (%): 100% and 76% and 34%
HEK-293T [2]; 24 h, replicate 2
  Population Fragmented Nuclei (%): 4% and 7%
  Population Membrane Permeable-Phenotype (%): 14% and 16% and 8%
  Population Normal (%): 91% and 97% and 94%
  Population Tubulin-Different-Phenotype (%): 91% and 70% and 94%
HEK-293T [2]; 48 h, replicate 1
  Population Apoptotic (%): 92%
  Population Fragmented Nuclei (%): 19%
  Population Healthy Nuclei (%): 10%
  Population Hoechst High Intensity Objects (%): 18%
  Population Membrane Permeable-Phenotype (%): 0%
  Population Mitochondria Different-Phenotype (%): 94%
  Population Mitotic Cells (%): 7%
  Population Normal (%): 81%
  Population Pyknosed Nuclei (%): 70%
  Population Tubulin-Different-Phenotype (%): 77%
  Total Cell Count: 216
HEK-293T [2]; 48 h, replicate 2
  Population Apoptotic (%): 91%
  Population Fragmented Nuclei (%): 7%
  Population Healthy Nuclei (%): 17%
  Population Hoechst High Intensity Objects (%): 4%
  Population Membrane Permeable-Phenotype (%): 12%
  Population Mitochondria Different-Phenotype (%): 79%
  Population Mitotic Cells (%): 8%
  Population Normal (%): 95%
  Population Pyknosed Nuclei (%): 75%
  Population Tubulin-Different-Phenotype (%): 87%
  Total Cell Count: 142
Fibroblast [3]; [7]
  Growth Rate: 0
Fibroblast [3]; [10]
  Growth Rate: 1
Fibroblast [3]; [11]
  Growth Rate: 1
Fibroblast [4]; 12 h, replicate 1
  Population Apoptotic (%): 65% and 61% and 86%
  Population Fragmented Nuclei (%): 35% and 22%
  Population Healthy Nuclei (%): 48% and 50% and 64%
  Population Hoechst High Intensity Objects (%): 12% and 17%
  Population Mitochondria Different-Phenotype (%): 6%
  Population Mitotic Cells (%): 35% and 38% and 13%
  Population Normal (%): 87% and 82%
  Population Pyknosed Nuclei (%): 15% and 14% and 13%
  Total Cell Count: 145 and 330 and 306
Fibroblast [4]; 12 h, replicate 2
  Population Membrane Permeable-Phenotype (%): 31% and 20% and 21%
  Population Normal (%): 73% and 49% and 92%
  Population Pyknosed Nuclei (%): 6% and 9% and 11%
  Population Tubulin-Different-Phenotype (%): 44% and 60% and 94%
  Total Cell Count: 87 and 63 and 57
Fibroblast [4]; 24 h, replicate 1
  Population Apoptotic (%): 69% and 55% and 80%
  Population Fragmented Nuclei (%): 37% and 35% and 18%
  Population Healthy Nuclei (%): 48% and 45% and 67%
  Population Hoechst High Intensity Objects (%): 18% and 11% and 13%
  Population Mitotic Cells (%): 30% and 44% and 20%
  Population Normal (%): 81% and 88% and 86%
  Population Pyknosed Nuclei (%): 13% and 19%
  Total Cell Count: 335 and 161 and 296
Fibroblast [4]; 24 h, replicate 2
  Population Membrane Permeable-Phenotype (%): 33% and 17%
  Population Normal (%): 58% and 90% and 61%
  Population Pyknosed Nuclei (%): 9% and 11% and 6%
  Population Tubulin-Different-Phenotype (%): 33% and 88% and 50%
  Total Cell Count: 53 and 57 and 76
Fibroblast [4]; 48 h, replicate 1
  Population Apoptotic (%): 52%
  Population Fragmented Nuclei (%): 52%
  Population Healthy Nuclei (%): 32%
  Population Hoechst High Intensity Objects (%): 17%
  Population Membrane Permeable-Phenotype (%): 32%
  Population Mitochondria Different-Phenotype (%): 20%
  Population Mitotic Cells (%): 47%
  Population Normal (%): 82%
  Population Pyknosed Nuclei (%): 15%
  Population Tubulin-Different-Phenotype (%): 76%
  Total Cell Count: 162
Fibroblast [4]; 48 h, replicate 2
  Population Apoptotic (%): 63%
  Population Fragmented Nuclei (%): 38%
  Population Healthy Nuclei (%): 49%
  Population Hoechst High Intensity Objects (%): 6%
  Population Membrane Permeable-Phenotype (%): 47%
  Population Mitochondria Different-Phenotype (%): 15%
  Population Mitotic Cells (%): 36%
  Population Normal (%): 93%
  Population Pyknosed Nuclei (%): 12%
  Population Tubulin-Different-Phenotype (%): 65%
  Total Cell Count: 95
U2OS [5]; 12 h, replicate 1
  Population Apoptotic (%): 37% and 22%
  Population Healthy Nuclei (%): 90% and 71% and 89%
  Population Hoechst High Intensity Objects (%): 5%
  Population Mitotic Cells (%): 62% and 77%
  Population Normal (%): 94%
  Population Pyknosed Nuclei (%): 10% and 7%
  Total Cell Count: 128 and 143 and 333
U2OS [5]; 12 h, replicate 2
  Population Healthy Nuclei (%): 88% and 70% and 87%
  Population Hoechst High Intensity Objects (%): 6% and 7% and 9%
  Population Membrane Permeable-Phenotype (%): 62% and 21% and 25%
  Population Mitotic Cells (%): 50% and 100% and 66%
  Population Normal (%): 93% and 92% and 90%
  Population Pyknosed Nuclei (%): 5% and 11% and 3%
U2OS [5]; 24 h, replicate 1
  Population Apoptotic (%): 36% and 62% and 33%
  Population Fragmented Nuclei (%): 11% and 21% and 8%
  Population Healthy Nuclei (%): 81% and 64% and 77%
  Population Hoechst High Intensity Objects (%): 5% and 10% and 6%
  Population Membrane Permeable-Phenotype (%): 52% and 26% and 34%
  Population Mitotic Cells (%): 63% and 37% and 66%
  Population Normal (%): 94% and 90% and 93%
  Population Pyknosed Nuclei (%): 6% and 13% and 14%
  Total Cell Count: 137 and 141 and 262
U2OS [5]; 24 h, replicate 2
  Population Apoptotic (%): 50% and 22%
  Population Fragmented Nuclei (%): 29% and 22% and 15%
  Population Healthy Nuclei (%): 58% and 66% and 70%
  Population Hoechst High Intensity Objects (%): 12% and 9%
  Population Membrane Permeable-Phenotype (%): 17% and 19%
  Population Mitotic Cells (%): 50% and 77%
  Population Normal (%): 87%
  Population Pyknosed Nuclei (%): 11%
U2OS [5]; 48 h, replicate 1
  Population Apoptotic (%): 73%
  Population Fragmented Nuclei (%): 34%
  Population Healthy Nuclei (%): 15%
  Population Hoechst High Intensity Objects (%): 16%
  Population Membrane Permeable-Phenotype (%): 56%
  Population Mitochondria Different-Phenotype (%): 87%
  Population Mitotic Cells (%): 26%
  Population Normal (%): 83%
  Population Pyknosed Nuclei (%): 50%
  Population Tubulin-Different-Phenotype (%): 100%
  Total Cell Count: 145
U2OS [5]; 48 h, replicate 2
  Population Apoptotic (%): 61%
  Population Fragmented Nuclei (%): 28%
  Population Healthy Nuclei (%): 36%
  Population Hoechst High Intensity Objects (%): 23%
  Population Membrane Permeable-Phenotype (%): 63%
  Population Mitochondria Different-Phenotype (%): 81%
  Population Mitotic Cells (%): 38%
  Population Normal (%): 76%
  Population Pyknosed Nuclei (%): 35%
  Population Tubulin-Different-Phenotype (%): 90%
  Total Cell Count: 57
U2OS [6]; [7]
  Growth Rate: 0
U2OS [6]; [8]
  Growth Rate: 1
U2OS [6]; [9]
  Growth Rate: 0
U2OS [6]; 12 h, replicate number 2, timepoint 12 hours
  Growth Rate: 1
U2OS [6]; [10]
  Growth Rate: 0
U2OS [6]; [12]
  Growth Rate: 1
U2OS [6]; [11]
  Growth Rate: 0
U2OS [6]; [13]
  Growth Rate: 1

## Cc1ccc2nc(CNCCCOc3ccccc3)cc(O)c2c1 [UCSF924]
HEK-293T [1]; [14]
  Growth Rate: 0
HEK-293T [1]; [7]
  Growth Rate: 1
HEK-293T [1]; [8]
  Growth Rate: 0
HEK-293T [1]; [9]
  Growth Rate: 0
HEK-293T [1]; [10]
  Growth Rate: 0
HEK-293T [1]; [11]
  Growth Rate: 0
Fibroblast [3]; [7]
  Growth Rate: 1
Fibroblast [3]; [8]
  Growth Rate: 0
Fibroblast [3]; 6 h, replicate number 2, timepoint 6 hours
  Growth Rate: 1
Fibroblast [3]; [9]
  Growth Rate: 0
Fibroblast [3]; [10]
  Growth Rate: 0
Fibroblast [3]; [11]
  Growth Rate: 0
U2OS [6]; [14]
  Growth Rate: 0
U2OS [6]; [8]
  Growth Rate: 0
U2OS [6]; [9]
  Growth Rate: 0
U2OS [6]; [10]
  Growth Rate: 0
U2OS [6]; [11]
  Growth Rate: 0

## CNC(=O)c1ccccc1Nc1cc(Nc2ccc(N3CCOCC3)cc2OC)ncc1C(F)(F)F [VS-4718]
HEK-293T [1]; [8]
  Growth Rate: 0
HEK-293T [1]; [9]
  Growth Rate: 0
HEK-293T [1]; [10]
  Growth Rate: 0
HEK-293T [1]; [11]
  Growth Rate: 0
Fibroblast [3]; [14]
  Growth Rate: 0
Fibroblast [3]; [10]
  Growth Rate: 1
Fibroblast [3]; [11]
  Growth Rate: 0
Fibroblast [3]; [13]
  Growth Rate: 1
U2OS [6]; [14]
  Growth Rate: 1
U2OS [6]; [7]
  Growth Rate: 0
U2OS [6]; [8]
  Growth Rate: 0
U2OS [6]; [9]
  Growth Rate: 0
U2OS [6]; [10]
  Growth Rate: 0
U2OS [6]; [11]
  Growth Rate: 0

## C=CC(=O)N1CCC([C@@H]2CCNc3c(C(N)=O)c(-c4ccc(Oc5ccccc5)cc4)nn32)CC1 [ZANUBRUTINIB]
HEK-293T [1]; [14]
  Growth Rate: 0
HEK-293T [1]; [9]
  Growth Rate: 0
HEK-293T [1]; [10]
  Growth Rate: 0
HEK-293T [1]; [11]
  Growth Rate: 0
Fibroblast [3]; [14]
  Growth Rate: 1
Fibroblast [3]; [7]
  Growth Rate: 0
Fibroblast [3]; [8]
  Growth Rate: 0
Fibroblast [3]; [9]
  Growth Rate: 0
Fibroblast [3]; [10]
  Growth Rate: 0
Fibroblast [3]; [12]
  Growth Rate: 1
Fibroblast [3]; [11]
  Growth Rate: 0
Fibroblast [3]; [13]
  Growth Rate: 1
U2OS [6]; [14]
  Growth Rate: 0
U2OS [6]; [8]
  Growth Rate: 0
U2OS [6]; [9]
  Growth Rate: 0
U2OS [6]; [10]
  Growth Rate: 0
U2OS [6]; [11]
  Growth Rate: 0
